# Measured values: ChEMBL document CHEMBL3351380, “Antioxidant and antimicrobial studies on fused-ring pyrazolones and isoxazolones” (Bioorg Med Chem, 2014)
# Calls of active or inactive are those of the source. No cut-off for these calls is given here.
# Assays:
# Candida albicans [1] = assay: Antifungal activity against Candida albicans assessed as zone of inhibition at 100 ug/ml by agar well diffusion method; type: functional; conditions: for zone of inhibition at 100 µg/mL: read-out: IZ
# Outline: (§1)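 For the agar well diffusion screen, samples at 100 µg/mL were made from a stock of 10 mg in 1 mL EtOH diluted 1:1 (v/v) with Mueller-Hinton medium. The zone of inhibition was scored as 5–10 mm poor, 10–15 moderate, 15–20 good and 20–25 very good. Gentamycin and nystatin were the reference drugs. Strains were confirmed at the University of Botswana microbiology laboratory.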
# Staphylococcus aureus [2] = assay: Antimicrobial activity against Staphylococcus aureus ATCC 25923 by agar well diffusion method; type: functional
# Escherichia coli [3] = assay: Antimicrobial activity against Escherichia coli ATCC 8739 by agar well diffusion method; type: functional
# Pseudomonas aeruginosa [4] = assay: Antimicrobial activity against Pseudomonas aeruginosa NCIMB 8295 by agar well diffusion method; type: functional
# Bacillus subtilis [5] = assay: Antimicrobial activity against Bacillus subtilis NCIB 3610 by agar well diffusion method; type: functional; conditions: subsp. subtilis str. NCIB 3610
# Candida albicans [6] = assay: Antifungal activity against Candida albicans by agar well diffusion method; type: functional
# [7] = Antioxidant activity assessed as DPPH radical scavenging activity after 30 mins by spectrophotometry; type: physicochemical
# Outline: (§2)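 DPPH (0.51 mM in methanol) was mixed 1:1 by volume with the compound at several concentrations (100, 50, 25 … µg/mL range). Absorbance was read against a control, and % inhibition = (A0−As)/A0 ×100. Readings were taken at 30 min and 3 h, with ascorbic acid as the reference. Triplicate measurements.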
# [8] = Antioxidant activity assessed as DPPH radical scavenging activity after 3 hrs by spectrophotometry; type: physicochemical; outline: as §2
# [9] = Antioxidant activity assessed as DPPH radical scavenging activity at 10 ug/ml after 3 hrs by spectrophotometry; type: physicochemical
# [10] = Metal chelating activity of the compound assessed as formation of iron complex after 20 mins by spectrophotometry; type: physicochemical
# Outline: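 Fe2+ chelation was measured by disruption of the o-phenanthroline–Fe2+ complex. O-phenanthroline (0.05% in methanol) and FeCl2 (0.1%) were mixed with the sample at various concentrations and held at room temperature for 20 min, then read at 510 nm. EDTA was the standard chelator. % chelation = (Acontrol−Asample)/Acontrol ×100, and IC50 came from plots of % chelation versus concentration. Triplicates.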
# Staphylococcus aureus [11] = assay: Antimicrobial activity against Staphylococcus aureus ATCC 25923 assessed as zone of inhibition at 100 ug/ml by agar well diffusion method; type: functional; conditions: for zone of inhibition at 100 µg/mL: read-out: IZ; outline: as §1
# Escherichia coli [12] = assay: Antimicrobial activity against Escherichia coli ATCC 8739 assessed as zone of inhibition at 100 ug/ml by agar well diffusion method; type: functional; outline: as §1
# Pseudomonas aeruginosa [13] = assay: Antimicrobial activity against Pseudomonas aeruginosa NCIMB 8295 assessed as zone of inhibition at 100 ug/ml by agar well diffusion method; type: functional; outline: as §1
# Bacillus subtilis [14] = assay: Antimicrobial activity against Bacillus subtilis NCIB 3610 assessed as zone of inhibition at 100 ug/ml by agar well diffusion method; type: functional; conditions: for Activity: subsp. subtilis str. NCIB 3610; outline: as §1
Compound,zone of inhibition at 100 µg/mL (Candida albicans [1]),MIC (Staphylococcus aureus [2]),MIC (Escherichia coli [3]),MIC (Pseudomonas aeruginosa [4]),MIC (Bacillus subtilis [5]),MIC (Candida albicans [6]),IC50 [7],IC50 [8],inhibition (INH) [9],IC50 [10],zone of inhibition at 100 µg/mL (Staphylococcus aureus [11]),Activity (Escherichia coli [12]),Activity (Pseudomonas aeruginosa [13]),Activity (Bacillus subtilis [14]),Activity (Candida albicans [1]),Activity (Staphylococcus aureus [11]),"zone of inhibition at 100 µg/mL (Bacillus subtilis [14]; subsp. subtilis str. NCIB 3610, read-out: IZ)"
O=C1NN=C2C=C(c3ccc(O)cc3)CC(c3cccc([N+](=O)[O-])c3)C12 (stereo not drawn),11 mm,2.5 µg/mL,inactive,inactive,inactive,2.5 µg/mL,55.88 µg/mL,30.23 µg/mL,> 40%,80.91 µg/mL,11 mm,inactive,inactive,inactive,–,–,–
COc1ccc(C2=CC3=NOC(=O)C3C(c3cccc([N+](=O)[O-])c3)C2)c(OC)c1 (stereo not drawn),–,inactive,inactive,inactive,inactive,inactive,275 µg/mL,140.02 µg/mL,–,746.04 µg/mL,–,inactive,inactive,inactive,inactive,inactive,–
O=C1NN=C2C=C(c3ccc(Br)cc3)CC(c3cccc([N+](=O)[O-])c3)C12 (stereo not drawn),10 mm,2.5 µg/mL,inactive,inactive,2.5 µg/mL,2.5 µg/mL,103.6 µg/mL,77.89 µg/mL,–,106.36 µg/mL,13 mm,inactive,inactive,–,–,–,13 mm
CCOC(=O)C1C(=O)C=C(c2ccc(OC)cc2)CC1c1cccc([N+](=O)[O-])c1 (stereo not drawn),–,inactive,inactive,inactive,inactive,inactive,196.5 µg/mL,98.53 µg/mL,–,1028 µg/mL,–,inactive,inactive,inactive,inactive,inactive,–
